Data: ChEMBL document CHEMBL4513216, “Probing the Open Global Health Chemical Diversity Library for Multistage-Active Starting Points for Next-Generation Antimalarials” (ACS Infect Dis, 2020)

Experiment: Toxicity liver stage against HepG2, at 10uM
Type: cell-based
Parameters: test concentration 10 uM, cell line HepG2-A16-CD81EGFP
Settings: human, HepG2-A16-CD81EGFP cells; read-out: INHIBITION
How it was run: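 Uninfected HepG2-A16-CD81EGFP cells, 3 × 10^3 per well, 1536-well, plated on prespotted compound at 10 μM final, parasite-free screening media added to match infected plates; puromycin 10 μM positive, DMSO 0.5% negative; run in parallel with 48 h PbLuc assay at 37 °C, 5% CO2; viability by CellTiter-Glo luminescence, normalized to controls.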

Structure (SMILES) | cytotoxicity at 10 µM [%]
Cc1ccc2c(c1)c(Sc1ccccc1)c(CC(=O)O)n2C | 3.56
COc1ccc2[nH]cc(C(=O)CNc3nccs3)c2c1 | 4.32
CS(=O)(=O)N1C[C@@H]2OCC(=O)N(CC3CCC3)[C@@H]2C1 | 8.94
O=C(Cc1ccccc1Cl)NCC1CCN(Cc2ccsc2)CC1 | -9.12
O=C(Nc1nc2c(s1)CN(S(=O)(=O)C1CC1)CC2)c1ccsc1 | 24.9
CCN(CC)C(=O)c1nc2c(s1)CCN(C(=O)CCC(=O)OC)CC2 | 12.9
O=C(c1ncn2c(C3CCN(CC4CC4)CC3)ccnc12)N1CCCC1 | -3
Cc1ccc(C(=O)N2CCc3ncnc(C)c3CC2)cn1 | 9.75
CCc1c(C)nc2n(c1=O)CC(C(=O)Nc1nccs1)CS2 (configuration not stated) | 1.83
O=C(Cn1cc(C(=O)O)ccc1=O)Nc1ccc(F)cc1Cl | 0.381
CCc1oc2ccc(NS(C)(=O)=O)cc2c1C(=O)OC | 6.8
CCn1nc(C)c(NC(=O)C(C)C)c1C | 1.73
Cc1cc2nc(SCC(=O)NC(C)C)n(Cc3ccco3)c(O)c-2n1 | 10.5
COCCCNC(=O)CCn1nc(C)c2ccccc21 | 9.87
NC(=O)C1(Cc2ccccc2-c2cncnc2)CCCNC1 (configuration not stated) | 3.35
COc1ccc(-c2cc(C3CCCCCN3S(C)(=O)=O)on2)cc1 (configuration not stated) | 0.46
CS(=O)(=O)c1cc(Cl)cnc1C1CCN(C(=O)C2CCCO2)CC1 (configuration not stated) | 4.38
Cc1cc(C(=O)N2CCC(O)(Cn3ccc4ccncc43)CC2)on1 | 7.55
O=C(Cn1cnc2cc3c(cc21)OCCCO3)NCCc1ccccc1 | 7.57
CNc1cncc(C2CCN(S(C)(=O)=O)CC2)n1 | 3.54
Cc1ccc(S(=O)(=O)N2CCC(c3n[nH]cc3C(=O)N(C)C)CC2)cc1 | -1.73
Cc1cnc(N2CCOC(C(=O)NCc3ccccc3)C2)s1 (configuration not stated) | -2.84
COc1ccc(Br)cc1SCCCS(C)(=O)=O | 3.85

Structure (SMILES) | cytotoxicity at 10 µM [%]
N#Cc1ccc(S(=O)(=O)Nc2ccc(N3CCOCC3)cn2)cc1 | 0.966
Cn1cc(-c2noc(C3(C)CCOCC3)n2)cn1 | -5.65
CC(C)Cc1nc(CS(=O)(=O)C(C)C(=O)N2CCOCC2)no1 (configuration not stated) | 3.13
CN(CCc1nc(-c2cccc(Cl)c2)no1)CCn1cccn1 | 8.86
O=C(NC(C1CC1)C1CC1)c1cccc[n+]1[O-] | 10.8
CCN(C)c1ccc(CNC(=O)CCn2cc(C)cn2)cc1F | -9.51
c1ccc(C2(NCC3CNc4ccnn4C3)CCC2)cc1 (configuration not stated) | -5.34
NC(=O)Nc1cccc(CNC(=O)CCCOCc2ccccc2)c1 | -8.06
Cc1cc(C2CCCN(C(=O)COc3ccc(F)cc3F)C2)n[nH]1 (configuration not stated) | 5.93
O=C(CCCn1cccn1)N1CCCC(n2cncn2)C1 (configuration not stated) | 6.61
O=C1CN(C(=O)CSC2CCCc3ccccc32)CCN1 (configuration not stated) | -9.45
COc1ccc(C(CC(=O)O)NC(=O)CCc2cccs2)cc1OC (configuration not stated) | -6.33
Cn1cc(C(=O)CC2CCCN2C(=O)c2ccc(Cl)o2)cn1 (configuration not stated) | -4.57
CC(C)C1CCCN1CC(=O)NCc1ccc(OCC(N)=O)cc1 (configuration not stated) | 7.01
CC1CCC(NC(=O)CNC2(c3ccc(F)cc3)CCOCC2)CC1 (configuration not stated) | 7.79
Cc1cccc2nc(CNC(=O)N3CCC(N4CC=CC4)C3)cn12 (configuration not stated) | 5.88
CC(=O)N(Cc1ncc(C)o1)C1CCN(CCc2ccncc2)C1 (configuration not stated) | 1.3
CCOC(=O)NC(=O)CSC(C)c1ccccc1F (configuration not stated) | -15.1
Cc1ccc(C(=O)NCc2ccc(N3CCNC(=O)C3)c(F)c2)cc1 | -3.31
CCC(CC)c1cc(CNC(=O)N2CCCN(C(C)=O)CC2)on1 | -7.55
Cc1noc(CCCC(=O)NC(C)c2nnc3n2CCC3)n1 (configuration not stated) | 0.259
CCOCCN1CCN(Cc2nnc(C3CC3)o2)CC1 | 1.95
O=C1CCC(=O)N1CCN1CCOC(c2ccsc2)C1 (configuration not stated) | 7.55

Structure (SMILES) | cytotoxicity at 10 µM [%]
COCCOCCNS(=O)(=O)C1CS(=O)(=O)c2ccccc21 (configuration not stated) | -15.3
Cn1ccnc1CCNS(=O)(=O)Cc1cccc(C#N)c1 | 0.867
CNS(=O)(=O)c1ccc(CNC(=O)c2cc(C)no2)cc1 | 5.12
CC(NC(=O)NCCNc1cccc(F)c1C#N)c1cccs1 (configuration not stated) | -1.31
OCCOc1cc(F)ccc1NCc1nc(-c2cccs2)no1 | -46.1
Cc1noc(CCCC(=O)Nc2cc(C(F)(F)F)c[nH]c2=O)n1 | -10.8
COc1ccc(NC2CCN(C3CC3)C2=O)cn1 (configuration not stated) | -10
Cc1nc(CN(CCS(C)(=O)=O)C(C)(C)C)no1 | -1.86
CS(=O)(=O)c1cccc(S(=O)(=O)NC(=O)CC2CCCC2)c1 | -7.59
O=C(NCCC1Cc2ccccc2C1)N1CCCC(O)C1 (configuration not stated) | 22.2
CN(Cc1nnc(C2CCC2)o1)C(C(N)=O)c1cccc(F)c1 (configuration not stated) | 16.7
O=C(NCC1CCCCO1)c1ccc(-c2cccs2)[nH]c1=O (configuration not stated) | -7.03
CCC(CC)c1nnc(NC(=O)N2CCC(C(N)=O)CC2)s1 | 8.26
CCOc1ccnc(N2CCN(C(=O)CCc3ccsc3)CC2)n1 | 8.15
O=C(O)c1ccc(S(=O)(=O)Nc2cccc(CC(F)(F)F)c2)c(F)c1 | -6.19
CCCN1C(=O)C2(CCCCC2)NC1c1cn(C)c(=O)n(C)c1=O (configuration not stated) | 4.45
COc1ccc(CCC(=O)Nc2ccncc2C)cc1 | 16.1
O=C(NCC1CCS(=O)(=O)C1)c1sccc1-c1ccc(F)cc1 (configuration not stated) | -1.79
Cc1ccc(C(=O)NC(C)CN2CCCC2=O)c(=O)[nH]1 (configuration not stated) | -0.524
Cc1ncc(-c2ccnc(N3CCCCCC3)n2)c(-c2cccnc2)n1 | 6.21
CC(C)[C@H]1CN(Cc2nccn2C)C[C@@H]1NC(=O)CCS(C)(=O)=O | -8.85
CCN(CCO)C[C@@H]1CN(c2cc(C(F)(F)F)cc(C)n2)C[C@@H]1CO | -1.7
Cc1c(C(=O)N2CCC3(CCCNC3=O)C2)sc2nc[nH]c(=O)c12 (configuration not stated) | -10.7

Structure (SMILES) | cytotoxicity at 10 µM [%]
COc1ccc2c(c1)OCC(CNC(=O)c1cnc(O)cn1)C2 (configuration not stated) | -1.09
COC[C@]1(O)CCN(c2cc(C3CC3)ncn2)CC1(C)C | -1.53
Cc1nn(C)c2nc(N3CCC(C(O)c4nccn4C)CC3)sc12 (configuration not stated) | 0.79
CC(C)n1cnnc1Cn1ccc2ncccc2c1=O | 0.86
CC(C)CCN1CCNC(=O)C1CC(=O)NCCc1cc(O)ncn1 (configuration not stated) | -0.806
Cc1noc(C)c1C1CCCN1C(=O)c1cn2ccsc2n1 (configuration not stated) | 12.3
CC(C)(C)N1CC(C(=O)NCc2noc(Cc3ccccc3)n2)CC1=O (configuration not stated) | 0.824
CC[C@@]1(O)CCN(C(=O)c2ccoc2)C[C@H]1O | 4.63
CCC1CN(C(=O)c2cncc(C)c2)CCC(=O)N1Cc1ccccc1 (configuration not stated) | 9.33
CO[C@H]1CN(C(C)C)C[C@@H]1NC(=O)Nc1cccc(SC)c1 | 2.85
COC(=O)N1CCCCC1C(=O)N1CCN(c2ncccc2C)CC1 (configuration not stated) | 3.37
Cc1ccc(C)c(OCc2cc(C(=O)N(C)Cc3cnn(C)c3)no2)c1 | -6.12
Cc1nc(CN2CCC(Oc3ccc(F)cc3C)(C(=O)O)CC2)co1 | 2.28
Cc1nn(CCO)cc1CN1CCCN(C2CCCC2)CC1 | 0.292
O=C(N[C@@H]1CCN(Cc2cccc3nonc23)C[C@H]1O)c1cccnc1 | -2.3
Cn1ccc2cc(C(=O)N3CCOCC3)ccc21 | 1.91
COc1ccc(-n2cccn2)cc1S(=O)(=O)N1C[C@H](C2CC2)[C@@H](N)C1 | 4.69
CN(CCc1ccccn1)[C@@H]1CCN(c2cc(C(N)=O)ccn2)C[C@H]1O | -9.17
Cc1cc(-c2nnc(SCC(=O)O)n2C(C)c2ccccc2)nn1C (configuration not stated) | -1.1
CCOC(=O)N1CC(C)=C(C)CN1C(=O)Nc1ccc(Cl)c(Cl)c1 | -0.113
Cc1ccc(-c2nc(CNC3CCc4ncnn4C3)co2)cc1 (configuration not stated) | -3.75
COc1ccccc1C(=O)Nc1cc(CC(C)C)nn1C | -12.5
Cc1cccc(OCCNC(=O)CN2CCCC2Cn2cncn2)c1 (configuration not stated) | -4.03

Structure (SMILES) | cytotoxicity at 10 µM [%]
Cc1ncncc1C(=O)NCCn1nc2ccccn2c1=O | -6.89
CN(CCC(F)(F)F)C(=O)c1nc(S(C)(=O)=O)n2ccccc12 | -7.51
Cc1nc(CN2CCCN(C(=O)CCc3ccco3)CC2)cs1 | 0.386
CCNC(c1ccc(C)cc1)c1cccnc1 (configuration not stated) | 0.533
COc1ccc(CCNC(=O)NCC(O)c2cccc(F)c2)cc1 (configuration not stated) | -6.33
COc1cccc(COCC(=O)N2CCCC(n3cccn3)C2)c1 (configuration not stated) | -0.363
CSc1nccn1-c1cccc(C(=O)NCc2nnc(C)n2C)c1 | -9.46
O=C(CCn1cccn1)N1CCN(CC(F)F)CC1 | -5.11
CN(Cc1ncc[nH]1)CC(c1cccs1)N1CCOCC1 (configuration not stated) | -4.22
CC(NC(=O)NCCCOC1CCCCC1)c1nncn1C (configuration not stated) | -7.47
CC(CC#N)NC(=O)c1cc(Br)c2c(c1)OCCO2 (configuration not stated) | 5.56
O=C(COc1cccc(Br)c1)N1CCOCC1c1ncon1 (configuration not stated) | -9.36
CC(Cn1cccn1)NC(=O)NCc1ccc(S(N)(=O)=O)cc1 (configuration not stated) | 3.63
CN(C)C(=O)c1sc2ncccc2c1C1CNCCO1 (configuration not stated) | 2.35
CN(C)c1ccc(CNCc2cnc(N3CCOCC3)nc2)cn1 | 9.44
c1csc(CN2C[C@H](OCC3CC3)[C@H]3COC[C@H]32)n1 | 2.57
CCc1ccc(CN2CCc3ncnc(N4CCOCC4)c3CC2)o1 | -2.05
COCC1CC2(CCN(Cc3ccncc3)CC2)CN1C(C)C (configuration not stated) | 1.73
CCCn1nccc1NC(=O)CN1CCc2c(nc(C(C)C)n2C)C1 | 4.02
CCc1noc(CN2C[C@@H]3CC[C@H]2CN(C2Cc4ccccc4C2)C3)n1 | -0.268
